From PubChem BioAssay
This is a sample that favours compounds with a hit; in the whole collection about 2.2% have one here.
G6PDH CS: L. mesenteroides G6PDH inhibition counter-screen | Purified L. mesenteroides G6PDH, diaphorase/resazurin coupled fluorescence, 45 min | inhibition, % at 5 µM | actives 0.12% (n = 200,000); in the data active means inhibition above about 50%
PMI act hi M6P: PMI (human) activation, high substrate. P34949. coupled PMI enzyme assay, resazurin fluorescence, 20 min; stronger effect = higher value; 1 = untreated enzyme, 0 = substrate-free blank. activation factor at 20 µM. actives 0.34% (n = 190,000). AID 1216;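 active means activation factor of 2 or more at 20 µM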
Target sequence (P34949 whole entry, looked up): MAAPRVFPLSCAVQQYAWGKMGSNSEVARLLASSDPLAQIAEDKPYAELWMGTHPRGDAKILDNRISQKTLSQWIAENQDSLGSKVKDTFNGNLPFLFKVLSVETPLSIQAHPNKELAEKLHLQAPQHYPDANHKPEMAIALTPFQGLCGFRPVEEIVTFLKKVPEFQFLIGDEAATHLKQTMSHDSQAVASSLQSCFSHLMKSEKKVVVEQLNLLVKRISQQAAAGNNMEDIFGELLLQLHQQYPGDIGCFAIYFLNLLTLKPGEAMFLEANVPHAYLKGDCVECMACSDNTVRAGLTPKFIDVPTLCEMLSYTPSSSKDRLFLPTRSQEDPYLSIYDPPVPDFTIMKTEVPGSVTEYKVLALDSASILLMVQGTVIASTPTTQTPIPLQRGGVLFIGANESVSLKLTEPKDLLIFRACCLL
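Material: human phosphomannose isomerase with PGI, G6PDH, diaphorase coupling enzymes; amount: PMI at 15 ng/mL final; also added: Mannose-6-phosphate 1.0 mM (near-saturating) plus 0.22 mM NADP+; incubation: enzyme reaction with compound 20 min at room temperature; signal: resorufin fluorescence (Ex 544/Em 590 nm) from resazurin via diaphorase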
ROMK primary: modulates human ROMK potassium channel activity; P48048; Tet-inducible ROMK, thallium flux fluorescence; actives lie on both sides; B-score at 10 µM; actives 2% (n = 130,000); AID 1918;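 active means signal ratio slope over the read window, or its plate-corrected B-score, at least 3 SD from the plate mean, either direction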;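 further: B-score of the F/F0 ratio slope over 7 to 12 s after thallium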
PMI act: activators of human phosphomannose isomerase; purified human PMI, coupled resazurin fluorescence, 20 min; stronger effect = higher value; 1 = vehicle control, 0 substrate-free wells; activation factor at 20 µM; actives 0.005% (n = 190,000); P34949;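 active means activation factor of 2 or more at 20 µM, relative to plate controls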
Diaph inh CS: diaphorase inhibition or chemical oxidation counter-screen. diaphorase resazurin-to-resorufin fluorescence, NADH, 16 min; bacterial (C. kluyveri) enzyme, not human. inhibition, % at 20 µM. actives 0.69% (n = 190,000);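 active means primary screen inhibition at 20 µM above a set limit, cut at about 50% in these data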;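 further: plate controls were DMSO with full reaction for no effect and wells lacking NADH for full effect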
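Detection: fluorescence of resorufin formed from resazurin, Ex 544/Em 590 nm; test system: Clostridium kluyveri diaphorase enzyme; amount: 0.14 U/mL diaphorase, enzyme working solution; times: 16-min room-temperature incubation before reading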
Diaphorase act: diaphorase activation or chemical reduction counter-screen; Diaphorase/resazurin coupled assay, resorufin fluorescence, 16 min; stronger effect = higher value; 1 = vehicle wells, 0 = NADH-free wells; activation factor at 20 µM; actives 0.005% (n = 190,000);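 active means diaphorase activity raised at least twofold by the compound at 20 µM; inactive means activation factor below 2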
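Material: Clostridium kluyveri diaphorase, purified enzyme; Quantity: enzyme 0.07 U/mL final; Medium: HEPES pH 7.4 buffer with MgCl2 and Tween 20; Dosing: single compound dose of 20 µM, 1% DMSO final; Schedule: 16 min reaction at room temperature; Measured by: red resorufin fluorescence at 544/590 nm excitation/emission.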
Starred values were filed as active, the others as inactive; x = not tested or not shown.

SMILES	G6PDH CS	PMI act hi M6P	ROMK primary	PMI act	Diaph inh CS	Diaphorase act
CCN(C(=O)c1coc(=O)c(Br)c1)c1ccc2c(c1)OCO2	27	0.6	-1.8	0.5	66*	0.3
CCC1=C/C(=C/c2sc3ccccc3[n+]2CC)CC(C)(C)C1	-3	2.3*	-0.7	1.6	17	0.8
O=c1[nH]c(/C=C2\C=Nc3ccccc32)c(O)n1Cc1ccccc1F	6	0.8	-0.82	0.8	69*	0.3
CC1=NOC(=O)/C1=C/c1ccc(-c2ccc(Cl)cc2)o1	0	0.9	-2.7*	0.8	16	0.8
COc1ccc(S(=O)(=O)Nc2cc3c(cc2C(C)=O)OCO3)cc1	5	x	3.9	x	x	x
CNc1sc(C(=O)c2ccccc2F)c(N)c1-c1nc2ccccc2s1	-1	2*	0.08	1.6	22	0.8
O=C(NC1CCCCC1)C(c1ccc(F)cc1)N(Cc1ccco1)C(=O)Cn1nnc2ccccc21 (centres undefined)	2	1	-0.17	0.9	7	0.9
Cc1ccc(S(=O)(=O)Nc2ccc3c(c2)nc2n3CCN(Cc3ccccc3)C2)cc1	-1	2.2*	x	1.5	16	0.8
O=C1CC(Nc2ccccc2)C(=O)N1c1ccc(N2CCOCC2)cc1 (centres undefined)	0	1	0.69	1	-6	1.1
c1ccc2c3c(cc(N4CCOCC4)c2c1)OC1(N2CCOCC2)CCCCC1O3 (centres undefined)	50*	0.4	0.51	0.7	25	0.7
Cc1cc(NC(=O)CSc2nnc(-c3ccncc3)n2-c2ccccc2)no1	10	1.2	-0.21	1.2	4	1
O=C1N=C(N2CCOCC2)S/C1=C\c1ccc(OS(=O)(=O)c2ccccc2)cc1	3	0.9	-2.5	0.9	20	0.8
COc1ccc(CNC(=O)Cn2nnc3ccccc3c2=O)cc1	x	x	-0.16	x	x	x
COc1ccccc1C(=O)NC1CCN(C(=S)NCCc2ccccc2)CC1	8	1	-1.6	1	12	0.9
COc1ccc(-n2c(NC(=O)c3ccco3)c(C#N)c3nc4ccccc4nc32)cc1	42	0.3	x	0.4	70*	0.3
O=c1oc2ccccc2nc1/C=C(\O)c1ccccc1	x	x	0.38	x	x	x
Cc1cccc2cc(C(c3nnnn3CC3CCCO3)N3CCCc4ccccc43)c(=O)[nH]c12 (centres undefined)	5	0.5	x	0.8	60*	0.4
COc1cccc(-c2csc(N3CCN(C(=O)Nc4ccccc4Cl)CC3)n2)c1	6	0.9	-0.44	0.9	14	0.9
CSC(=S)N/N=C/c1ccc(N(C)C)cc1	-3	1.2	2.7*	1.2	17	0.8
Nc1nc(SCC(=O)NC2CCCC2)[nH]c(=O)c1NC(=O)c1cccs1	x	x	-1	x	x	x
Cc1cc(C(=O)N=Nc2c(O)n(C(C)C)c3ccccc23)n[nH]1	4	0.7	x	0.8	54*	0.5
CN1C(=O)CC(NNC(=O)c2ccccc2)C1=O (centres undefined)	2	0.9	x	0.8	17	0.8
Cc1cc(C)n2c(SC/C(O)=C(\C#N)c3nc4ccccc4[nH]3)nnc2n1	22	0.5	x	0.7	53*	0.5
Cc1cc(O)c(/C=N/Nc2ccc(Cl)cc2)c(=O)o1	7	2.1*	0.74	1.3	11	0.9
CCCN(CCC)c1cc(Cl)nc(N)n1	8	0.8	-1.4	0.9	5	0.9
C/C(=N\Nc1cccc(C(=O)O)c1)c1cc2ccccc2o1	1	1.3	-1.6	1.7	6	0.9
Fc1ccc(Nc2nc(NCc3ccco3)c3ccccc3n2)cc1	x	x	-0.17	x	x	x
N#CCSc1ccc(-c2nc3ccccc3[nH]2)cn1	11	0.9	-1	1	58*	0.4
